Data taken from ChEMBL document CHEMBL1914385, “Isolation, structure, and biological activities of Fellutamides C and D from an undescribed Metulocladosporiella (Chaetothyriales) using the genome-wide Candida albicans fitness test” (J Nat Prod, 2011).
pIC50: −log10 of the molar value. In brackets after ≈: the same amount, converted by molar mass. Activity calls are given as the source filed them. The rule behind the calls is not given here. Non-standard residues stand in square brackets, D forms with d. Residues, ends and D or L forms follow the SMILES beside them. *: point of attachment. Myristoyl = CCCCCCCCCCCCCC(=O)*; Leu(ol) = CC(C)C[C@H](N)CO

Columns and labels:
Candida albicans [1] = assay: Antifungal activity against Candida albicans harboring heterozygous deletion of PRE4/orf19.4230 at 0.01 to 10 ug/mL after 24 hrs by NCCLS M27-P broth macrodilution method; assay type: functional, organism-based
Candida albicans [2] = assay: Antifungal activity against wild-type Candida albicans at 0.01 to 10 ug/mL after 24 hrs by NCCLS M27-P broth macrodilution method; assay type: functional, organism-based
Candida albicans [3] = assay: Antifungal activity against Candida albicans at 200 ug/ml after 24 hrs by NCCLS M27-P broth macrodilution method; assay type: functional, organism-based
[4] = Inhibition of Candida albicans 26S proteasome
Outline: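 Chymotrypsin-like proteasome activity measured by luminogenic Proteasome-Glo assay, with modifications. Used whole-cell extracts of exponential-phase C. albicans, about 10⁶ cell equivalents per assay.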

Aspergillus fumigatus = assay: Antifungal activity against Aspergillus fumigatus MF5668 after 24 hrs by NCCLS M27-P broth macrodilution method; assay type: functional; settings: MF5668, 24 h
Outline: (§1)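 MIC panel run in the fitness-test medium (modified RPMI), following an earlier published MIC method.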

Candida albicans [5] = assay: Ratio of gliotoxin IC50 to compound IC50 for Candida albicans 26S proteasome
Candida albicans [6] = assay: Antifungal activity against Candida albicans after 24 hrs by NCCLS M27-P broth macrodilution method; assay type: functional
Candida tropicalis = assay: Antifungal activity against Candida tropicalis MY1012 after 24 hrs by NCCLS M27-P broth macrodilution method; assay type: functional; settings: MY1012, 24 h; outline: as §1
Candida albicans [7] = assay: Antifungal activity against Candida albicans harboring heterozygous deletion of orf19.5378/SCL1 after 24 hrs by NCCLS M27-P broth macrodilution method; assay type: functional
Nakaseomyces glabratus = assay: Antifungal activity against Candida glabrata MY1381 after 24 hrs by NCCLS M27-P broth macrodilution method; assay type: functional; settings: MY1381, 24 h; outline: as §1
Candida albicans [8] = assay: Antifungal activity against Candida albicans harboring heterozygous deletion of PRE4/orf19.4230 after 24 hrs by NCCLS M27-P broth macrodilution method; assay type: functional
Candida albicans [9] = assay: Antifungal activity against Candida albicans 2323 after 24 hrs by NCCLS M27-P broth macrodilution method; assay type: functional; settings: Candida albicans, 2323, 24 h; outline: as §1
A549 = assay: Growth inhibition of human A549 cells at 3.1 to 50000 nM
Candida albicans [10] = assay: Antifungal activity against Candida albicans harboring heterozygous deletion of orf19.3168/RPN8 after 24 hrs by NCCLS M27-P broth macrodilution method; assay type: functional
Candida albicans [11] = assay: Ratio of lactacystin IC50 to compound IC50 for Candida albicans 26S proteasome
Pichia kudriavzevii = assay: Antifungal activity against Candida krusei ATCC 6258 after 24 hrs by NCCLS M27-P broth macrodilution method; assay type: functional; settings: ATCC 6258, 24 h; outline: as §1
Clavispora lusitaniae = assay: Antifungal activity against Candida lusitaniae MY1396 after 24 hrs by NCCLS M27-P broth macrodilution method; assay type: functional; settings: MY1396, 24 h; outline: as §1
Staphylococcus aureus = assay: Antibacterial activity against Staphylococcus aureus MB2865; assay type: functional
Candida parapsilosis = assay: Antifungal activity against Candida parapsilosis ATCC 22019 after 24 hrs by NCCLS M27-P broth macrodilution method; assay type: functional; settings: Lodderomyces parapsilosis, ATCC 22019, 24 h; outline: as §1
PC-3 = assay: Growth inhibition of human PC3 cells; assay type: functional, cell-based
Outline: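 PC-3 cells treated for 48 h across an 8-point dose series (final 50 000, 12 500, 3125, 781.3, 195.3, 48.8, 12.2, 3.1 nM). Viable cell mass was measured by ATP luminescence (Vialight) to give IC50.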

[12] = system: Trichophyton mentagrophytes; assay: Antifungal activity against Trichophyton mentagrophytes MF7004 after 24 hrs by NCCLS M27-P broth macrodilution method; assay type: functional; settings: MF7004, 24 h; outline: as §1
Candida albicans [13] = assay: Antifungal activity against Candida albicans harboring heterozygous deletion of orf19.4088/NUP188 after 24 hrs by NCCLS M27-P broth macrodilution method; assay type: functional
Candida albicans [14] = assay: Antifungal activity against Candida albicans harboring heterozygous deletion of PRE4/orf19.4230 at 10 ug/mL after 24 hrs by NCCLS M27-P broth macrodilution method; assay type: functional, organism-based
Candida albicans [15] = assay: Antifungal activity against wild-type Candida albicans at 10 ug/mL after 24 hrs by NCCLS M27-P broth macrodilution method; assay type: functional, organism-based

SMILES | Activity (Candida albicans [1]) | Activity (Candida albicans [2]) | IC50 [4] [µg/mL] | MIC (Aspergillus fumigatus) [µg/mL] | Ratio IC50 (Candida albicans [5]) | MIC (Candida albicans [6]) [µg/mL] | MIC (Candida tropicalis) [µg/mL] | MIC (Candida albicans [7]) [µg/mL] | MIC (Nakaseomyces glabratus) [µg/mL] | MIC (Candida albicans [8]) [µg/mL] | MIC (Candida albicans [9]) [µg/mL] | growth inhibition (GI) (A549) | MIC (Candida albicans [10]) [µg/mL] | Ratio IC50 (Candida albicans [11]) | MIC (Pichia kudriavzevii) [µg/mL] | MIC (Clavispora lusitaniae) [µg/mL] | MIC (Staphylococcus aureus) [µg/mL] | MIC (Candida parapsilosis) [µg/mL] | pIC50 (PC-3) | MIC [12] [µg/mL] | other results
CCCCCCCCCCCCCC(=O)N[C@@H](CC(N)=O)C(=O)N[C@@H](CCC(N)=O)C(=O)N[C@H](C=O)CC(C)C (Myristoyl-Asn-Gln-Leu-aldehyde) | Active | Active |  |  |  |  |  |  |  |  |  |  |  |  |  |  |  |  |  |  | 
CC(=O)N[C@@H](CSC(=O)[C@]1([C@@H](O)C(C)C)NC(=O)[C@H](C)[C@@H]1O)C(=O)O |  |  |  |  |  |  |  |  |  |  |  |  |  |  |  |  |  |  |  |  | Activity (Candida albicans [3]): inactive
CCCCCCCCCCC[C@@H](O)CC(=O)N[C@@H](CC(N)=O)C(=O)N[C@H](C(=O)N[C@H](C=O)CC(C)C)C(O)CC(N)=O (stereo partly specified) [FELLUTAMIDE D] | Active | Active | 0.2 (≈ 0.333 µM) | 32 (≈ 53.4 µM) | 10 | 1.25 (≈ 2.08 µM) | 8 (≈ 13.3 µM) | 10 (≈ 16.7 µM) | 8 (≈ 13.3 µM) | 10 (≈ 16.7 µM) | 16 (≈ 26.7 µM) | inactive | 10 (≈ 16.7 µM) | 10 | 8 (≈ 13.3 µM) | 32 (≈ 53.4 µM) | > 32 | 8 (≈ 13.3 µM) | 6.80 | > 32 | MIC (Candida albicans [13]): 10 µg/mL (≈ 16.7 µM)
CCCCCCCCCCC[C@@H](O)CC(=O)N[C@@H](CC(N)=O)C(=O)N[C@H](C(=O)N[C@H](C=O)C(C)C)C(O)CC(N)=O (stereo partly specified) [FELLUTAMIDE C] |  |  | 0.2 (≈ 0.341 µM) | 16 (≈ 27.3 µM) | 10 | 1.25 (≈ 2.13 µM) | 4 (≈ 6.83 µM) | 2.5 (≈ 4.27 µM) | 4 (≈ 6.83 µM) | 2.5 (≈ 4.27 µM) | 4 (≈ 6.83 µM) | inactive | 2.5 (≈ 4.27 µM) | 10 | 4 (≈ 6.83 µM) | 16 (≈ 27.3 µM) | > 32 | 2 (≈ 3.41 µM) | 6.36 | > 32 | MIC (Candida albicans [13]): 2.5 µg/mL (≈ 4.27 µM)
CCCCCCCCCCCCCC(=O)N[C@@H](CC(N)=O)C(=O)N[C@@H](CCC(N)=O)C(=O)N[C@H](CO)CC(C)C (Myristoyl-Asn-Gln-[Leu(ol)]) |  |  |  |  |  |  |  |  |  |  |  |  |  |  |  |  |  |  |  |  | Activity (Candida albicans [14]): inactive; Activity (Candida albicans [15]): inactive
CN1C(=O)[C@]23CC4=CC=C[C@H](O)[C@H]4N2C(=O)[C@@]1(CO)SS3 [GLIOTOXIN] |  |  |  |  |  | 4 (≈ 12.3 µM) |  |  |  |  |  |  |  |  |  |  |  |  |  |  | 
